pEC50: −log10 of the molar value. Blank lines part the entries; values can stand above or below the molecule they belong to.
Columns and labels:
[1] = tested on: RBL-2H3 cells; assay: β-Hexosaminidase secretion measurements in RBL-2H3 cells; assay type: cell-based, Rat
In short: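 RBL-2H3 cells are primed overnight with IgE, washed and incubated 1 h with test compound in Tyrode's buffer. Supernatant is sampled for spontaneous β-hexosaminidase release. Cells are then activated with DNP/BSA (0.1 μg/ml) for 30 min at 37°C. Release is expressed as percent of total enzyme from Triton X-100-lysed cells.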

[2] = tested on: NIH 3T3 fibroblasts; details: NIH 3T3 fibroblasts ref 30; cited from earlier work
[3] = tested on: RBL-2H3 cells; assay: Live cell microscopy of RBL-2H3 cells; assay type: cell-based, Rat; details: 10 μM; for cell shape changes in response to ligand-mediated activation: 1 μg/ml DNP/BSA, IgE primed cells
[4] = biological target: T1, Rac1 (Mus musculus, UniProt P63001); assay: G-LISA assay for active Rac in Swiss 3T3 cells; assay type: cell-based; details: for blocking EGF-stimulated Rac activation: concentrations of 1 μM or less
[5] = tested on: Swiss 3T3 cells; assay: Stress fiber formation in EGF treated Swiss 3T3 cells; assay type: cell-based; details: 10 μM, 30 min pre-treatment, 10 ng/ml EGF
In short: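 Quiescent, serum-starved Swiss 3T3 fibroblasts are treated 30 min with 10 μM test compound or DMSO, then stimulated with 10 ng/ml EGF for 2 min. Cells are imaged for actin stress fibres.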

[6] = tested on: H-Ras and Rab proteins; assay: Dose response of BODIPY-FL-GTP binding, 1 mM EDTA; details: 10^−4 M compound
In short: (§1)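 GST-GTPases are coupled overnight at 4°C to colour-coded GSH-beads at 1 μM each. Beads are run as a multiplex (Rab7 wt, Rab2 wt, H-Ras wt, H-RasG12V, Cdc42 wt, Cdc42Q61L). […] Buffer contains 1 mM EDTA. Test compound is a 9-point 1:3 series, final 10 nM–100 μM. Binding of 100 nM (final) BODIPY-FL-GTP is read by flow cytometry, in triplicate.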

[7] = biological target: T1, Rac1; assay: Rac activation assay; assay type: cell-based
In short: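 Swiss 3T3 cells are serum-starved overnight, then treated 20–30 min with 1% DMSO or 10 μM test compound. Some cells are then given 10 ng/ml EGF for 2 min; EGF alone is the positive control.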

[8] = tested on: Cdc42wt, Rac1wt, Rac1Q61L, Rab2 wt, Rab7wt, and H-Ras wt (GST-GTPases); assay: Multiplexed primary screen, flow cytometry bead-based BODIPY-FL-GTP binding; details: 10 μM compound, 100 nM BODIPY-FL-GTP, 1 mM EDTA
In short: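 Each GST-GTPase (1 μM) is loaded overnight at 4°C onto its own red-intensity GSH-bead set. Beads are washed in NP-HPSE with 0.1% BSA and 1 mM DTT, then pooled, about 2000 beads per GTPase per well. Test compound is added at 10 μM (1% DMSO), with BODIPY-FL-GTP from a 200 nM stock. Plates rotate 40–45 min at 4°C and are read by HyperCyt flow cytometry. FL8 identifies bead sets; median FL1 (530 nm) gives binding. Hits exceed 20% change from baseline. Controls are DMSO and 0.5 mM unlabelled GTP.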

[9] = biological target: GST-Rac1 (Homo sapiens, UniProt P63000); assay: In vitro bead based assay of Rac1 binding to fluorescent GTP; details: 10 μM compound, 100 nM fluorescent GTP
[10] = tested on: RBL-2H3 cells; assay: Rhodamine-phalloidin staining and confocal microscopy of RBL-2H3 cells; assay type: cell-based, Rat; details: 10 μM, DNP/BSA 1 μg/ml
In short: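 RBL-2H3 cells on coverslips are cultured overnight with or without 10 μM test compound; stimulated cells get 1 μg/ml DNP-BSA for 30 min. Cells are fixed in 3% paraformaldehyde, permeabilised 5 min in 0.1% Triton X-100, blocked 1 h in 1% BSA and stained 1 h with rhodamine-phalloidin, all at room temperature. Confocal x-y and x-z views are collected.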

[11] = tested on: Rac1 wt, Rac1Q61L, Rac2 wt, RhoA wt and RhoAL63, Cdc42 wt, Cdc42Q61L and Ral wt; assay: Eight-plex dose response of BODIPY-FL-GTP binding, 1 mM MgCl2; details: 1 mM MgCl2, 100 nM BODIPY-FL-GTP
In short: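 Buffer is NP-HPS with 1 mM MgCl2. Binding of 100 nM BODIPY-FL-GTP is measured by flow cytometry with or without a 9-point 1:3 test-compound series (final 10 nM–100 μM). Each series is run in triplicate.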

[12] = biological target: Wild-type GST-Cdc42 (Homo sapiens, UniProt P60953); assay: Real-time GTP-binding kinetic assay by flow cytometry
In short: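 GST-Cdc42 wt (4 μM) is bound to GSH-beads overnight at 4°C. Nucleotide is stripped with 10 mM EDTA for 20 min at 30°C, then beads are washed and resuspended in NP-HPS with 1 mM EDTA, 1 mM DTT and 0.1% BSA. Beads are preincubated 2 min with 1% DMSO or 10 μM test compound. Ice-cold BODIPY-FL-GTP (6.5–200 nM) is added, and association is followed 3 min by kinetic-mode flow cytometry (n=4). Bound signal at 3 min versus GTP concentration is curve-fitted.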

[13] = biological target: Cdc42 (Homo sapiens, UniProt P60953); assay: Dose response of BODIPY-FL-GTP binding, 1 mM EDTA
In short: as §1

[14] = 10 μM inhibitor, 6.5–200 nM BODIPY-GTP

Wild-type GST-Cdc42, sequence (P60953 whole entry): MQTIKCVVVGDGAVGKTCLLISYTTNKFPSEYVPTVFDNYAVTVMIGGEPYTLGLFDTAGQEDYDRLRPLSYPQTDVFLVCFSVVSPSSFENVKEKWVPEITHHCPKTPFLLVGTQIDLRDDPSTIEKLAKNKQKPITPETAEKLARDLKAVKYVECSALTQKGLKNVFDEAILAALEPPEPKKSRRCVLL
Cdc42, sequence (P60953 whole entry): as above

SMILES: O=c1cc(CN2CCOCC2)occ1OCCCCCSc1ccnc2cc(C(F)(F)F)ccc12 [EHT1864, reference compound]
inhibition of β-hexosaminidase secretion in response to ligand-stimulation ([1]; 10 μM): failed to inhibit
lamellipodia formation following platelet derived growth factor stimulation [2]: blocked
cell shape changes in response to ligand-mediated activation [3]: failed to inhibit

SMILES: CCN(CC)CCCC(C)Nc1nc(C)cc(Nc2ccc3nc(C)cc(N)c3c2)n1 (centres unmarked) [NSC23766, reference compound]
toxicity to RBL-2H3 cells ([1]; 50 μM): toxic
spontaneous β-hexosaminidase release ([1]; 50 μM (Fig. 7A), 1 h): extensive
cell shape changes in response to ligand-mediated activation [3]: failed to inhibit
blocking EGF-stimulated Rac activation [4]: Neither compound was effective
inhibition of EGF stimulated activation of Rac1 ([4]; doses up to 50 μM): more modest inhibition

inhibition of BODIPY-FL-GTP binding [6]: < 20%
growth factor induced activation of Rac1 ([7]; 10 μM pretreatment, 10 ng/ml EGF for 2 min): completely inhibited
low level of active Rac1 in serum starved cells ([7]; 10 μM, 30 min pretreatment, no EGF): completely abolished
effect on BODIPY-FL-GTP binding to the tested GTPases, primary screen [8]: inhibitory effect
inhibition of BODIPY-FL-GTP binding to GST-Rac1 [9]: similar
spontaneous β-hexosaminidase secretion, absence of ligand stimulation ([1]; 10 μM, 1 h): no β-hexosaminidase secretion
inhibition of EGF stimulated activation of Rac1 ([4]; 3–10 μM, 1 h, then 10 ng/ml EGF 2 min): effectively inhibited
blocking EGF-stimulated Rac activation [4]: Neither compound was effective
effect on Bmax of GTP-binding [12, 14]: decreased
effect on affinity of GTP to wild type Cdc42 [12, 14]: remained constant
reversibility of activity ([12]; data not shown): not reversible
SMILES: O=C(C#Cc1ccccc1)c1cccc([N+](=O)[O-])c1 [MLS000532223, 1-(3-nitrophenyl)-3-phenyl-2-propyn-1-one]
formation of stress fibers upon EGF stimulation [5]: completely inhibited
toxicity to cells ([1]; 10 μM): not toxic
reduction of β-hexosaminidase secretion in ligand-stimulated cells ([1]; 10 μM, DNP/BSA): 50%
cell shape and F-actin after cross-linking of IgE receptors [10]: failed to flatten
cell shape changes in response to ligand-mediated activation [3]: completely abrogated
morphology of resting cells ([3]; no ligand): no change in morphology
effect on BODIPY-FL-GTP binding in the presence of Mg2+ [11]: inhibited the activity of all tested GTPases of the Rho and Ral families

effect on BODIPY-FL-GTP binding to the tested GTPases, primary screen [8]: Cdc42 specific inhibitor
pEC50 [13]: ~5.70
effect on BODIPY-FL-GTP binding in the presence of Mg2+ [11]: specific for Cdc42
SMILES: NS(=O)(=O)c1ccc(N2N=C(c3ccccc3)CC2c2ccccc2)cc1 (centres unmarked) [MLS000573151, 4-[3,5-di(phenyl)-4,5-dihydropyrazol-1-yl]benzenesulfonamide]

From paper PMC3433230 (Journal of biomolecular screening, 2009)
